Structures are written as SMILES. Calls of active or inactive are those of the source. The calls are words filed in the database; no cut-off is given here.

Data set [1] deals with Kidney. Nature of the data set: Drug uptake in Nu/Nu mouse kidney xenografted with HEK cells expressing delta opioid receptor (unknown origin). Format: ADME, tissue-based. Summed up:
(§1)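 Mice carrying HEK xenografts transfected with μ (HEK-mu) or δ (HEK-delta) opioid receptor. […] Mice were sacrificed at 4 h, and organs and tissues were collected and weighed. Radioactivity was counted against a standard tube and expressed as %ID/gram.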

The next data set has as its system Heart. The experiment in a line: Drug uptake in Nu/Nu mouse heart xenografted with HEK cells expressing delta opioid receptor (unknown origin). Format: ADME, tissue-based. In short, it runs like this:
as §1

Another data set relates to Liver. Nature of the data set: Drug uptake in Nu/Nu mouse liver xenografted with HEK cells expressing delta opioid receptor (unknown origin). Format: ADME, tissue-based. Summed up: as §1
For the next data set, the system named is Spleen. Nature of the data set: Drug uptake in Nu/Nu mouse spleen xenografted with HEK cells expressing delta opioid receptor (unknown origin). Format: ADME, tissue-based. Summed up:
as §1

Data set [2] deals with Intestine. The experiment in a line: Drug uptake in Nu/Nu mouse intestine xenografted with HEK cells expressing delta opioid receptor (unknown origin). Format: ADME, tissue-based. In short, it runs like this:
as §1

Data set [3] can be described thus: Drug uptake in Nu/Nu mouse skin xenografted with HEK cells expressing delta opioid receptor (unknown origin). Format: ADME, Zone of skin. In short, it runs like this:
as §1

Data set [4] is described as follows: Drug uptake in Nu/Nu mouse tumor xenografted with HEK cells expressing delta opioid receptor (unknown origin). Format: ADME, Neoplasm. In short, it runs like this:
as §1

Data set [5] is described as follows: Drug uptake in Nu/Nu mouse skin xenografted with HEK cells expressing mu opioid receptor (unknown origin). Format: ADME, Zone of skin. In short, it runs like this:
as §1

Data set [6] in a line: Drug uptake in Nu/Nu mouse tumor xenografted with HEK cells expressing mu opioid receptor (unknown origin). Format: ADME, Neoplasm. Summed up:
as §1

Data set [7] deals with Intestine. Nature of the data set: Drug uptake in Nu/Nu mouse intestine xenografted with HEK cells expressing mu opioid receptor (unknown origin). Format: ADME, tissue-based. Summed up:
as §1

The test system of data set [8] is Kidney. Nature of the data set: Drug uptake in Nu/Nu mouse kidney xenografted with HEK cells expressing mu opioid receptor (unknown origin). Format: ADME, tissue-based. Summed up:
as §1

Data set [9] concerns the target Mu-type opioid receptor (Homo sapiens) (UniProt P35372). Nature of the data set: Binding affinity to mu opioid receptor (unknown origin) expressed in HEK cells at 25 nM by confocal microscopic method. Format: cell-based. In short, it runs like this:
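HEK cells transfected to overexpress the μ-opioid receptor were treated with 25 nM rhodamine-labelled naltrexone-derived conjugate for 1 h. […] Cell-associated fluorescence and internalisation were imaged by confocal microscopy.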

The target in data set [10] is Delta-type opioid receptor (Homo sapiens) (UniProt P41143). Nature of the data set: Binding affinity to delta opioid receptor (unknown origin) expressed in HEK cells at 10 nM by confocal microscopic method. Format: cell-based. Summed up: (§2)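 HEK cells transfected to overexpress the δ-opioid receptor were incubated with a rhodamine-labelled naltrexone-derived conjugate for 1 h. They were given the conjugate alone or with a 100-fold higher concentration of naltrindole as competitor. Uptake and internalisation were imaged by confocal microscopy.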
Sequence of Delta-type opioid receptor (Homo sapiens) (P41143 whole entry): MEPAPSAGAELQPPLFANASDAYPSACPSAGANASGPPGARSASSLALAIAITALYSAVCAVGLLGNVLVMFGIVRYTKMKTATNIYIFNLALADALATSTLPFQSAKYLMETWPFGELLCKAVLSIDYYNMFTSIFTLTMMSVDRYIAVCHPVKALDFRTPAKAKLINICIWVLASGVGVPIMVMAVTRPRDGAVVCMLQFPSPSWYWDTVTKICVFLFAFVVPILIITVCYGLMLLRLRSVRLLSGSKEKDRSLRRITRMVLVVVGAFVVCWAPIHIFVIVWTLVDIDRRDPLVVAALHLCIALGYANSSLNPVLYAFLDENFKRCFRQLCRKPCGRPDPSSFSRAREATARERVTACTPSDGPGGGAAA

Data set [11] has the same target. Nature of the data set: Binding affinity to delta opioid receptor (unknown origin) expressed in HEK cells at 10 nM in presence of DOR antagonist […] after 1 hr by confocal microscopic method. Format: cell-based. Summed up: as §2
A short description of data set [12]: Displacement of [3H]DADLE from delta opioid receptor in guinea pig brain membrane. Format: cell membranes, Cavia porcellus.
A short description of data set [13]: Antitumor activity against human SQC cells xenografted in nude mouse model assessed as tumor growth inhibition at 0.1 mg/kg administered daily relative to control. Format: functional. The settings on record: read-out: TGI.

Sequence of Mu-type opioid receptor (Homo sapiens) (P35372 whole entry): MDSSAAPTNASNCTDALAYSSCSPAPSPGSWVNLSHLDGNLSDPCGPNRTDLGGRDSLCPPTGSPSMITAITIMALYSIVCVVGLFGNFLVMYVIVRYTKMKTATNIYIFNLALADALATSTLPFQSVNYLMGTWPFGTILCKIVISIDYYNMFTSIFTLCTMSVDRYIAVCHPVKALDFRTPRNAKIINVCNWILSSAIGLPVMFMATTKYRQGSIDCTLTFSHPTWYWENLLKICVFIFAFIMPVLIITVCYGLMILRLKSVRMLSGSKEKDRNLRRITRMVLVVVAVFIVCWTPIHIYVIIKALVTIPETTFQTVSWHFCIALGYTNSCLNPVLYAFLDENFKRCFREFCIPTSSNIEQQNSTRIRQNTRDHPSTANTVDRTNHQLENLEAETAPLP

As to `NC(CNC(=O)CCOCCOCCOCCOCCNC(=O)CCC(=O)NCCCCCn1cc(-c2ccc(C(=O)N[C@@H]3CC[C@@]4(O)[C@H]5Cc6ccc(O)c7c6[C@@]4(CCN5CC4CC4)[C@H]3O7)cn2)nn1)C(=O)NCC(N)C(=O)NC(CC(=O)O)C(=O)NC(CS)C(=O)O` (stereo partly specified), the Drug uptake entry (with Kidney [1]; in the data set with Heart; in the data set with Liver; in the data set with Spleen; with Intestine [2]; in [3]) was “Active” each time. Further, the Drug uptake result in data set [4] is on record as “Active”.
On to `NC(CNC(=O)CCOCCOCCOCCOCCNC(=O)CCC(=O)NCC(=O)NCC(=O)N[C@@H]1CC[C@@]2(O)[C@H]3Cc4ccc(O)c5c4[C@@]2(CCN3CC2CC2)[C@H]1O5)C(=O)NC(CC(=O)O)C(=O)NC(CS)C(=O)O` (stereo partly specified), for which the Drug uptake result (in data set [5]; in [6]; in the data set on Intestine [7]; in the data set with Kidney [8]) was “Active” throughout.
As for `CCN(CC)c1ccc2c(-c3ccc(NC(=S)NCC(=O)NCC(=O)N[C@@H]4CC[C@@]5(O)[C@H]6Cc7ccc(O)c8c7[C@@]5(CCN6CC5CC5)[C@H]4O8)cc3C(=O)O)c3ccc(=[N+](CC)CC)cc-3oc2c1`, the result in data set [9] was Active.
On to `CCN(CC)c1ccc2c(-c3ccc(NC(=S)NCCCCCn4cc(-c5ccc(C(=O)N[C@@H]6CC[C@@]7(O)[C@H]8Cc9ccc(O)c%10c9[C@@]7(CCN8CC7CC7)[C@H]6O%10)cn5)nn4)cc3C(=O)O)c3ccc(=[N+](CC)CC)cc-3oc2c1`, for which the outcome in data set [10] and in data set [11] was Active.
In data set [12], `O=C1CC[C@@]2(O)[C@H]3Cc4ccc(O)c5c4[C@@]2(CCN3CC2CC2)[C@H]1O5` [NALTREXONE] came in with an inhibition constant (Ki) of 10.5 nM. Moreover, the inhibition in vivo at 0.1 mg/kg in data set [13] is 84%.
